Experimental data taken from PMC5743405 (International Journal of Oncology, 2017).

How the values were obtained:
[1] = tested on: OPRM1; test: PathHunter β-arrestin; type: cell-based; conditions: 6 μM
In short: (§1)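 β-Arrestin recruitment to GPCR read by β-galactosidase fragment complementation and chemiluminescence. Agonist: % = 100 × (test − vehicle)/(max control ligand − vehicle), hit at >30% and RLU > baseline + 3 SD. Antagonist, against EC80 agonist: % inhibition = 100 × (1 − (test − vehicle)/(EC80 − vehicle)), hit at >35% and RLU < EC80 − 3 SD.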

[2] = tested on: HRH2; test: PathHunter β-arrestin; type: cell-based; conditions: 6 μM
In short: (§2)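 Vendor-run (DiscoveRx) PathHunter enzyme fragment complementation. β-Arrestin carries the EA fragment and the receptor carries ED; recruitment restores β-gal activity, read by chemiluminescence (RLU). Agonist % activity = vehicle-subtracted RLU relative to max control ligand (gpcrMAX) or to vehicle (orphanMAX). Antagonist % inhibition = 100% × (1 − vehicle-subtracted sample RLU / vehicle-subtracted EC80 agonist control RLU).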

[3] = tested on: KISS1R; test: PathHunter β-arrestin; type: cell-based; conditions: 6 μM
In short: as §2

[4] = tested on: MRGPRX1; test: PathHunter β-arrestin; type: cell-based; conditions: 6 μM
In short: as §2

[5] = tested on: PTHR1; test: PathHunter β-arrestin; type: cell-based; conditions: 6 μM
In short: as §1

[6] = tested on: nucleolin; test: western blot, JJ012 cells; type: cell-based, human; conditions: vs untreated control, overnight incubation
[7] = tested on: miR-302C; conditions: human chondrosarcoma; targets Nanog, c-Myc and Bmi1 also; ref [10]; cited from earlier work
[8] = tested on: CCR3; test: PathHunter β-arrestin; type: cell-based; conditions: 6 μM
In short: (§3)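 β-Arrestin recruitment assay: the enzyme acceptor is fused to β-arrestin and the ED fragment to the GPCR. Recruitment restores β-galactosidase, read by chemiluminescence. % activity = 100% × (test − vehicle)/(max control ligand − vehicle). % inhibition = 100% × (1 − (test − vehicle)/(EC80 control − vehicle)). An agonist hit needs >30% activity and RLU > baseline + 3×SD. An antagonist hit needs >35% inhibition and RLU < EC80 RLU − 3×SD.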

[9] = tested on: CHRM5; test: PathHunter β-arrestin; type: cell-based; conditions: 6 μM
In short: (§4)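 Engineered cells express the receptor fused to one β-galactosidase fragment (ED) and β-arrestin fused to the complementing fragment (EA). Receptor activation recruits β-arrestin, which restores enzyme activity, and this is read by chemiluminescence (RLU). Agonist % activity is 100% × (test − vehicle)/(maximal control ligand − vehicle). Antagonist mode is challenged with an EC80 control agonist, and % inhibition is 100% × (1 − (test − vehicle)/(EC80 − vehicle)). Hits require >30% activity or >35% inhibition, plus a 3×SD RLU margin.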

[10] = tested on: CXCR6; test: PathHunter β-arrestin; type: cell-based; conditions: 6 μM
In short: as §4

[11] = tested on: SSTR3; test: PathHunter β-arrestin; type: cell-based; conditions: 6 μM
In short: as §1

[12] = ref [61]; cited from earlier work
[13] = tested on: EDG3; test: PathHunter β-arrestin; type: cell-based; conditions: antagonist mode, 6 μM
In short: as §4

[14] = tested on: CCR6; test: PathHunter β-arrestin; type: cell-based; conditions: antagonist mode, 6 μM
In short: as §4

[15] = tested on: NPBWR2; test: PathHunter β-arrestin; type: cell-based; conditions: 6 μM
In short: as §2

[16] = tested on: BDKRB1; test: PathHunter β-arrestin; type: cell-based; conditions: 6 μM
In short: as §3

[17] = tested on: CXCR3; test: PathHunter β-arrestin; type: cell-based; conditions: 6 μM
In short: as §4

[18] = tested on: GPR109B; test: PathHunter β-arrestin; type: cell-based; conditions: 6 μM
In short: as §2

[19] = tested on: C3AR1; test: PathHunter β-arrestin; type: cell-based; conditions: antagonist mode, 6 μM
In short: as §3

[20] = tested on: F2RL1; test: PathHunter β-arrestin; type: cell-based; conditions: antagonist mode, 6 μM
In short: as §4

[21] = tested on: JJ012 chondrosarcoma cells; test: immunocytochemistry, PRP-1 localization; type: cell-based, human; conditions: PRP-1 antibody, Zenon Alexa Fluor 488; DAPI nuclear stain

Proline rich polypeptide 1 [PRP-1]
% Activity ([1]; agonist mode): 1%
% Inhibition ([1]; antagonist mode): −2%
% Activity ([2]; agonist mode): 1%
% Inhibition ([2]; antagonist mode): 1%
% Activity ([3]; agonist mode): 1%
% Inhibition ([3]; antagonist mode): 3%
% Activity ([4]; agonist mode): 1%
% Inhibition ([4]; antagonist mode): −2%
% Activity ([5]; agonist mode): 1%
% Inhibition ([5]; antagonist mode): −2%
protein expression [6]: no changes in nucleolin protein expression
miR-302c expression [7]: epigenetically downregulates
% Activity ([8]; agonist mode): 2%
% Inhibition ([8]; antagonist mode): −3%
% Activity ([9]; agonist mode): 5%
% Inhibition ([9]; antagonist mode): −4%
% Activity ([10]; agonist mode): 2%
% Inhibition ([10]; antagonist mode): −6%
% Activity ([11]; agonist mode): 1%
% Inhibition ([11]; antagonist mode): −5%
antibacterial properties [12]: antibacterial properties
% Inhibition [13]: 1%
% Inhibition [14]: 2%
% Activity ([15]; agonist mode): 1%
% Inhibition ([15]; antagonist mode): −3%
% Activity ([16]; agonist mode): 1%
% Inhibition ([16]; antagonist mode): −8%
% Activity ([17]; agonist mode): 1%
% Inhibition ([17]; antagonist mode): −1%
% Activity ([18]; agonist mode): 1%
% Inhibition ([18]; antagonist mode): −6%
% Inhibition [19]: −2%
% Inhibition [20]: 3%
localization [21]: manifested its presence in the nucleus
